Screens as filed in PubChem.
Shown are actives, neighbours in structure and some others; about 2.2% of the full set was active somewhere.
ABHD5-PLIN5 inh: inhibitors of human ABHD5-perilipin-5 interaction. Q00G26+Q8WTS1. Split G. princeps luciferase complementation, luminescence, 4 h. inhibition, % at 4 µM. actives 0.78% (n = 360,000);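 active means inhibition above the mean inhibition across every tested compound plus 3 SD, cut at about 22% in these data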;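 further: 0% = DMSO only wells and the 100% control is not disclosed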
HKDC1 inhibitor: blocks human hexokinase HKDC1 activity. Q2TB90. recombinant HKDC1, G6PDH/diaphorase resazurin coupled fluorescence. inhibition, % at 20 µM. actives 0.16% (n = 340,000). AID 493160;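 active means inhibition above about 35% when tested at 20 µM, limit read from the data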;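 further: plate controls were DMSO wells with enzyme for no effect and DMSO wells lacking enzyme for full effect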
Target sequence (Q2TB90 whole entry, looked up): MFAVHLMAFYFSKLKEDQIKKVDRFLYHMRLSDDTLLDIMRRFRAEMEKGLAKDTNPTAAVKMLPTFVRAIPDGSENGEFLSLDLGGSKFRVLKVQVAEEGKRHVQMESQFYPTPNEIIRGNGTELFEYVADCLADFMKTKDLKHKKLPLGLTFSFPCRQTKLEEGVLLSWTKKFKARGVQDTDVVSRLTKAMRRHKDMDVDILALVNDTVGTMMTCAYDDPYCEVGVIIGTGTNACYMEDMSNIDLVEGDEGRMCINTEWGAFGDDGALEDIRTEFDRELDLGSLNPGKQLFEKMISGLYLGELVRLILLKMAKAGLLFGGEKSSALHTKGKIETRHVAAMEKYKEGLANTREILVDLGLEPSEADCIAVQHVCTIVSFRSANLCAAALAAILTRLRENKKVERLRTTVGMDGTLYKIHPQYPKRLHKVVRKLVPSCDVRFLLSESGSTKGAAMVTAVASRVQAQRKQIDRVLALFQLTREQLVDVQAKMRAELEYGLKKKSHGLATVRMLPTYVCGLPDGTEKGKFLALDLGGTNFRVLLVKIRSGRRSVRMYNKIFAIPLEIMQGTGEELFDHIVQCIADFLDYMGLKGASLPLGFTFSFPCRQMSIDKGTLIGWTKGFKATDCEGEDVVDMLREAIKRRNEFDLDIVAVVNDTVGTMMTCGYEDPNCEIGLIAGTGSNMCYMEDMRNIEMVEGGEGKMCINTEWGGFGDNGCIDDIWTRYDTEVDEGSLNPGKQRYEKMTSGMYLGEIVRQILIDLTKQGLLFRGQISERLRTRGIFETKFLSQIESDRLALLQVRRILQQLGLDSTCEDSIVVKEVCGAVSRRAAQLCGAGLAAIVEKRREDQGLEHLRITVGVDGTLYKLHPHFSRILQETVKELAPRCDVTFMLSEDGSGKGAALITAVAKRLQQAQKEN
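Test system: HK5 enzyme. Quantity: 5 µg/mL HK5 final. Reagent: glucose and ATP substrates. Schedule: 90 min reaction incubation at room temperature, dark. Technique: resazurin-to-resorufin fluorescence via G6PDH and diaphorase coupling, 525/613 nm. Control set: DMSO wells with and without enzyme mix.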
Granule exo inh: lytic granule exocytosis inhibition; TALL-104 LAMP-1 surface exposure, flow cytometry; cells stimulated with thapsigargin and PMA; actives 0.66% (n = 360,000); inhibition, % at 10 µM;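 active means inhibition above about 55%, limit read from the data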
PfG6PD inh: PfG6PD (Plasmodium falciparum) enzyme inhibition | PfGluPho enzyme, NADPH resazurin-diaphorase fluorescence | inhibition, % at 20 µM | actives 0.78% (n = 350,000);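 active means inhibition reaching at least a set limit at 20 µM in the primary screen, cut at about 59% in these data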;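 further: 0% = DMSO wells with substrate and 100% = DMSO wells lacking glucose-6-phosphate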
Granule exo CP1: lytic granule exocytosis inhibition; AID 651954; actives 11% (n = 1,500); inhibition, % at 10 µM; shares compounds with Granule exo inh; TALL-104 cells, LAMP-1 externalization, flow cytometry; stimulated with PMA plus thapsigargin; in the data active means inhibition above about 60%;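 further: 0% = stimulated vehicle wells and 100% = unstimulated wells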
* marks the source's active call; other numbers are inactive results; nt = not tested or not shown.

SMILES	ABHD5-PLIN5 inh	HKDC1 inhibitor	Granule exo inh	PfG6PD inh	Granule exo CP1
CCc1ccccc1NC(=O)CN(c1ccc(OC)cc1OC)S(=O)(=O)c1ccccc1	2	-1	70*	-9	-11
CCc1ccc(/C=C2/Sc3ccccc3N(CC(=O)NCCCN3CCOCC3)C2=O)cc1	-5	-2	66*	-8	63*
O=C1N/C(=N\c2ccccn2)SC1Cc1ccccc1Cl (stereo not given)	-9	-4	-10	-12	nt
CCOC(=O)N1CCN(CCC(=O)c2ccc(Br)cc2)CC1	8	-1	88*	29	8
COc1cccc(N2CCc3c(C)nc4ccc(Cl)cc4c32)c1	6	-9	82*	-5	-7
Fc1ccc(CNCCC(Cc2ccccc2)c2ccco2)cc1 (stereo not given)	2	-1	78*	-7	-11
Brc1ccc(CSc2nnc3ccccn23)cc1	4	-4	3	3	nt
CCOC(=O)c1ccc(-c2ccc3c(c2)CCC3)nc1C	-8	4	-9	9	nt
O=C(CSC(=S)N1CCCC1)N/N=C/c1c(O)[nH]c(=S)[nH]c1=O	0	-4	-2	-33	nt
CC(=O)Nc1ccc(NC(=O)[C@H](C)NC(=O)c2ccco2)cc1	0	-2	-2	8	nt
COCc1cc(C)nc(SCc2ccc(Cl)cc2)c1C#N	1	8	69*	-2	-13
O=C1C=CC(=O)N1N(c1ccccc1)c1ccccc1	10	-1	78*	21	104*
CN(C)S(=O)(=O)c1cccc(NC(=O)c2ccccc2OCc2ccc(F)cc2)c1	12	0	102*	9	-10
CCCN(S(=O)(=O)c1ccccc1F)S(=O)(=O)c1ccccc1Br	4	1	57*	-15	-5
COc1ccc2nc(/C=N/NC(=O)[C@@H]3CCCN3C(=O)OC(C)(C)C)ccc2c1	-6	6	0	-6	nt
CCOc1ccc2[nH]c(=O)c(CN(Cc3ccco3)C(=O)c3cccc(F)c3)cc2c1	17	-1	-2	-4	nt
S=C(Nc1ccc(Br)cc1Cl)N1CCN(c2ccccn2)CC1	2	-8	-1	15	nt
CC(C)NC(=O)CC(c1ccccc1)c1cc(Br)ccc1O (stereo not given)	3	-10	2	1	nt
CCCC1=Nc2cc(C(=O)N3CCN(c4ccccn4)CC3)ccc2Sc2ccc(C)cc21	8	-2	70*	14	-4
Oc1ccccc1N1CCN(c2ccc3ccccc3n2)CC1	-4	3	66*	4	-14
COc1ccccc1NC(=O)C(C)N(C)Cc1ccc(Cl)s1 (stereo not given)	-11	-2	58*	-8	-5
O=C(NC1CCCC1)C1C(c2ccc(C(F)(F)F)cc2)=Nc2ccccc2N1C(=O)c1cc2ccccc2[nH]1 (stereo not given)	0	nt	70*	nt	-15
CCN(CC)S(=O)(=O)c1ccc(NC(=O)c2ccc(N3CCCC3=O)cc2)cc1	2	0	-4	-2	nt
Cc1ccc(-n2nnc3c(=O)oc4ccccc4c32)cc1	-1	-7	94*	-1	83*
COc1ccc(/C=N/NC(=O)CCSc2nc3ccccc3s2)cc1	0	-3	-2	9	nt
SMILES	ABHD5-PLIN5 inh	HKDC1 inhibitor	Granule exo inh	PfG6PD inh	Granule exo CP1
COc1ccc(Cl)cc1C=CC=NNS(=O)(=O)c1ccc(C)cc1	-13	2	2	12	nt
COc1ccc(CNC(=O)C(c2ccc(C)o2)N(Cc2cccs2)C(=O)Cc2cccs2)cc1 (stereo not given)	0	0	77*	14	8
Clc1ccc(-c2noc3c2-c2nc(Cc4cccc5ccccc45)sc2CC3)cc1	-3	2	74*	11	-13
CCc1ccccc1OCC(=O)Nc1cc(S(=O)(=O)N2CCOCC2)ccc1N1CCCCC1	-2	3	0	12	nt
CCOc1ccc(N(CC(=O)N2CCOCC2)S(=O)(=O)c2ccc(Cl)cc2)cc1	-6	1	7	-9	nt
CN1CCN(/C=N/c2sc3c(c2C#N)CCCCC3)CC1	-2	4	-2	6	nt
